From ChEMBL document CHEMBL4219167, “Disulfiram-based disulfides as narrow-spectrum antibacterial agents” (Bioorg Med Chem Lett, 2018)
Values after ≈ are worked out from the molar mass of the structure shown.

What was measured:
Streptococcus pyogenes = test: Antibacterial activity against Streptococcus pyogenes H293 after 20 hrs by broth microdilution assay; format: functional; conditions: H293, 20 h
Staphylococcus aureus [1] = test: Antibacterial activity against methicillin-resistant Staphylococcus aureus COL after 20 hrs by broth microdilution assay; format: functional
Streptococcus pneumoniae = test: Antibacterial activity against Streptococcus pneumoniae TCH8431 after 20 hrs by broth microdilution assay; format: functional; conditions: TCH8431, 20 h
[2] = tested on: Staphylococcus epidermidis; test: Antibacterial activity against vancomycin-intermediate resistant Staphylococcus epidermidis NRS6 after 20 hrs by broth microdilution assay; format: functional; conditions: NRS6, 20 h
Enterococcus faecium = test: Antibacterial activity against vancomycin-resistant Enterococcus faecium ATCC 700221 after 20 hrs by broth microdilution assay; format: functional; conditions: ATCC 700221, 20 h
Method in brief: (§1)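 Brain heart infusion broth at 37°C; E. faecium under 5% CO2. Cells at 0.5 McFarland are diluted 1:100 and exposed to serial dilutions (DMSO stocks 1 mM or 1 mg/mL; controls in water).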

Streptococcus agalactiae = test: Antibacterial activity against Streptococcus agalactiae SGBS005 after 20 hrs by broth microdilution assay; format: functional; conditions: SGBS005, 20 h
Staphylococcus aureus [3] = test: Antibacterial activity against vancomycin-resistant Staphylococcus aureus HIP14300 after 20 hrs by broth microdilution assay; format: functional; conditions: HIP14300, 20 h
Staphylococcus aureus [4] = test: Antibacterial activity against vancomycin-intermediate resistant Staphylococcus aureus AR-217 after 20 hrs by broth microdilution assay; format: functional; conditions: AR-217, 20 h
HepG2 = test: Cytotoxicity against human HepG2 cells assessed as reduction in cell viability after 72 hrs by MTT assay; format: cell-based; conditions: HepG2, 72 h
[5] = tested on: Yersinia pseudotuberculosis; test: Antibacterial activity against Yersinia pseudotuberculosis P61 after 20 hrs by broth microdilution assay; format: functional; conditions: P61, 20 h
Method in brief: (§2)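 Yersinia cultured in tryptic soy broth at 28°C. A 0.5 McFarland suspension diluted 1:100 receives serial dilutions of agents from 1 mM or 1 mg/mL DMSO stocks; control antibiotics are in water.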

Escherichia coli = test: Antibacterial activity against Escherichia coli DC10B after 20 hrs by broth microdilution assay; format: functional
Method in brief: (§3)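 Medium is tryptic soy broth, 37°C. Overnight culture is adjusted to 0.5 McFarland, diluted 1:100 and exposed to serial dilutions (test agents from 1 mM or 1 mg/mL DMSO stocks; control antibiotics in water). Incubation lasts 20 h. MIC is the lowest concentration with no visible growth.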

Yersinia pestis [6] = test: Antibacterial activity against Yersinia pestis Kim D2 after 20 hrs by broth microdilution assay; format: functional; conditions: Kim D2, 20 h
Corynebacterium striatum = test: Antibacterial activity against Corynebacterium striatum FS-1 after 20 hrs by broth microdilution assay; format: functional; conditions: FS-1, 20 h
Bacillus anthracis [7] = test: Antibacterial activity against Bacillus anthracis UM23-1 after 20 hrs by broth microdilution assay; format: functional; conditions: UM23-1, 20 h
Yersinia enterocolitica = test: Antibacterial activity against Yersinia enterocolitica WA-314 after 20 hrs by broth microdilution assay; format: functional; conditions: WA-314, 20 h; method in brief: as §2
Listeria monocytogenes = test: Antibacterial activity against Listeria monocytogenes Gibson after 20 hrs by broth microdilution assay; format: functional; method in brief: as §1
Proteus mirabilis = test: Antibacterial activity against Proteus mirabilis HM-752 after 20 hrs by broth microdilution assay; format: functional; conditions: HM-752, 20 h; method in brief: as §3
Klebsiella pneumoniae = test: Antibacterial activity against Klebsiella pneumoniae 700603 after 20 hrs by broth microdilution assay; format: functional; conditions: Klebsiella pneumoniae, 700603, 20 h; method in brief: as §3
Bacillus anthracis [8] = test: Antibacterial activity against Bacillus anthracis Weybridge after 20 hrs by broth microdilution assay; format: functional
Bacillus anthracis [9] = test: Antibacterial activity against Bacillus anthracis Ames 35 after 20 hrs by broth microdilution assay; format: functional; conditions: Ames 35, 20 h
Citrobacter freundii = test: Antibacterial activity against Citrobacter freundii 4_7_47CFAA after 20 hrs by broth microdilution assay; format: functional
Method in brief: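 Brucella broth, 37°C, 5% CO2. Inoculum is 0.5 McFarland diluted 1:100, with serial drug dilutions from DMSO stocks (1 mM or 1 mg/mL) and control antibiotics in water.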

Brucella neotomae = test: Antibacterial activity against Brucella neotomae 5K33 after 20 hrs by broth microdilution assay; format: functional; conditions: 5K33, 20 h
Shigella dysenteriae = test: Antibacterial activity against Shigella dysenteriae Newcastle 1934 after 20 hrs by broth microdilution assay; format: functional; conditions: Newcastle 1934, 20 h; method in brief: as §3
Francisella tularensis = test: Antibacterial activity against Francisella tularensis Utah 112 after 20 hrs by broth microdilution assay; format: functional; conditions: Utah 112, 20 h
Burkholderia multivorans = test: Antibacterial activity against Burkholderia multivorans CF2 after 20 hrs by broth microdilution assay; format: functional; conditions: CF2, 20 h; method in brief: as §3
Salmonella typhi = test: Antibacterial activity against Salmonella typhi Ty2 after 20 hrs by Todd Hewitt broth broth microdilution method; format: functional, Salmonella enterica subsp. enterica serovar Typhi str. Ty2; conditions: Salmonella enterica
Micrococcus luteus = test: Antibacterial activity against Micrococcus luteus SK58 after 20 hrs by broth microdilution assay; format: functional; conditions: SK58, 20 h
Acinetobacter baumannii = test: Antibacterial activity against Acinetobacter baumannii AB5075 after 20 hrs by broth microdilution assay; format: functional; conditions: AB5075, 20 h
Rhodococcus erythropolis = test: Antibacterial activity against Rhodococcus erythropolis SK121 after 20 hrs by broth microdilution assay; format: functional; conditions: SK121, 20 h
Method in brief: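 R. erythropolis grown in brain heart infusion broth at 30°C. A 0.5 McFarland suspension diluted 1:100 is treated with serial dilutions from 1 mM or 1 mg/mL DMSO stocks; control antibiotics are in water.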

Bacillus anthracis [10] = test: Antibacterial activity against Bacillus anthracis Sterne 34F2 after 20 hrs by broth microdilution assay; format: functional; conditions: Sterne 34F2, 20 h
Vibrio cholerae = test: Antibacterial activity against Vibrio cholerae TS D4 after 20 hrs by Todd Hewitt broth broth microdilution method; format: functional; conditions: TS D4, 20 h
Pseudomonas aeruginosa = test: Antibacterial activity against Pseudomonas aeruginosa ATCC 15442 after 20 hrs by broth microdilution assay; format: functional; conditions: ATCC 15442, 20 h; method in brief: as §3
Burkholderia cepacia = test: Antibacterial activity against Burkholderia cepacia UCB 717 after 20 hrs by broth microdilution assay; format: functional; conditions: UCB 717, 20 h; method in brief: as §3
Yersinia pestis [11] = test: Antibacterial activity against Yersinia pestis Kuma D7 after 20 hrs by broth microdilution assay; format: functional; conditions: Kuma D7, 20 h
Bacillus cereus = test: Antibacterial activity against Bacillus cereus Gibson 971 after 20 hrs by broth microdilution assay; format: functional; conditions: Gibson 971, 20 h

## CCCCSSC(=S)N(CC)CC [BUTYL DIETHYLCARBAMO(DITHIOPEROXO)THIOATE]
Streptococcus pyogenes
  MIC: 32 µM (≈ 7.6 µg/mL)
Staphylococcus aureus [1]
  MIC: 16 µM (≈ 3.8 µg/mL)
Streptococcus pneumoniae
  MIC: > 32 µM
[2]
  MIC: 32 µM (≈ 7.6 µg/mL)
Enterococcus faecium
  MIC: > 32 µM
Streptococcus agalactiae
  MIC: > 32 µM
Staphylococcus aureus [3]
  MIC: 16 µM (≈ 3.8 µg/mL)
Staphylococcus aureus [4]
  MIC: 16 µM (≈ 3.8 µg/mL)

## CCCCCCCCCSSC(=S)N(CC)CC
Streptococcus pyogenes
  MIC: 8 µM (≈ 2.46 µg/mL)
Staphylococcus aureus [1]
  MIC: 8 µM (≈ 2.46 µg/mL)
Streptococcus pneumoniae
  MIC: 8 µM (≈ 2.46 µg/mL)
[2]
  MIC: 4 µM (≈ 1.23 µg/mL)
Enterococcus faecium
  MIC: 8 µM (≈ 2.46 µg/mL)
Streptococcus agalactiae
  MIC: 32 µM (≈ 9.84 µg/mL)
HepG2
  IC50: 55 µM
Staphylococcus aureus [3]
  MIC: 16 µM (≈ 4.92 µg/mL)
Staphylococcus aureus [4]
  MIC: 8 µM (≈ 2.46 µg/mL)

## CCCCCCCCCCSSC(=S)N(CC)CC
Streptococcus pyogenes
  MIC: 4 µM (≈ 1.29 µg/mL)
Staphylococcus aureus [1]
  MIC: 16 µM (≈ 5.15 µg/mL)
Streptococcus pneumoniae
  MIC: 4 µM (≈ 1.29 µg/mL)
[2]
  MIC: 16 µM (≈ 5.15 µg/mL)
Enterococcus faecium
  MIC: 16 µM (≈ 5.15 µg/mL)
Streptococcus agalactiae
  MIC: 16 µM (≈ 5.15 µg/mL)
Staphylococcus aureus [3]
  MIC: 32 µM (≈ 10.3 µg/mL)
Staphylococcus aureus [4]
  MIC: 16 µM (≈ 5.15 µg/mL)

## CCCCCCCSSC(=S)N(CC)CC
[5]
  MIC: > 32 µM
Escherichia coli
  MIC: > 32 µM
Yersinia pestis [6]
  MIC: 32 µM (≈ 8.95 µg/mL)
Corynebacterium striatum
  MIC: 16 µM (≈ 4.47 µg/mL)
Bacillus anthracis [7]
  MIC: 1 µM (≈ 0.28 µg/mL)
Streptococcus pyogenes
  MIC: 16 µM (≈ 4.47 µg/mL)
Yersinia enterocolitica
  MIC: > 32 µM
Staphylococcus aureus [1]
  MIC: 4 µM (≈ 1.12 µg/mL)
Listeria monocytogenes
  MIC: 4 µM (≈ 1.12 µg/mL)
Streptococcus pneumoniae
  MIC: 32 µM (≈ 8.95 µg/mL)
Proteus mirabilis
  MIC: > 32 µM
Klebsiella pneumoniae
  MIC: > 32 µM
Bacillus anthracis [8]
  MIC: 2 µM (≈ 0.559 µg/mL)
Bacillus anthracis [9]
  MIC: 4 µM (≈ 1.12 µg/mL)
Citrobacter freundii
  MIC: > 32 µM
Brucella neotomae
  MIC: > 32 µM
Shigella dysenteriae
  MIC: > 32 µM
Francisella tularensis
  MIC: 16 µM (≈ 4.47 µg/mL)
Burkholderia multivorans
  MIC: > 32 µM
[2]
  MIC: 4 µM (≈ 1.12 µg/mL)
Enterococcus faecium
  MIC: 8 µM (≈ 2.24 µg/mL)
Streptococcus agalactiae
  MIC: > 32 µM
Salmonella typhi
  MIC: > 32 µM
Micrococcus luteus
  MIC: 16 µM (≈ 4.47 µg/mL)
Acinetobacter baumannii
  MIC: > 32 µM
Staphylococcus aureus [3]
  MIC: 4 µM (≈ 1.12 µg/mL)
Staphylococcus aureus [4]
  MIC: 2 µM (≈ 0.559 µg/mL)
Rhodococcus erythropolis
  MIC: 16 µM (≈ 4.47 µg/mL)
Bacillus anthracis [10]
  MIC: 2 µM (≈ 0.559 µg/mL)
Vibrio cholerae
  MIC: > 32 µM
Pseudomonas aeruginosa
  MIC: > 32 µM
Burkholderia cepacia
  MIC: > 32 µM
Yersinia pestis [11]
  MIC: 32 µM (≈ 8.95 µg/mL)
Bacillus cereus
  MIC: 1 µM (≈ 0.28 µg/mL)

## CCN(CC)C(=S)SSC1CCCC1
Streptococcus pyogenes
  MIC: 32 µM (≈ 7.98 µg/mL)
Staphylococcus aureus [1]
  MIC: 32 µM (≈ 7.98 µg/mL)
Streptococcus pneumoniae
  MIC: > 32 µM
[2]
  MIC: 32 µM (≈ 7.98 µg/mL)
Enterococcus faecium
  MIC: > 32 µM
Streptococcus agalactiae
  MIC: > 32 µM
Staphylococcus aureus [3]
  MIC: 32 µM (≈ 7.98 µg/mL)
Staphylococcus aureus [4]
  MIC: 16 µM (≈ 3.99 µg/mL)

## CCN(CC)C(=S)SSCC(C)C
Streptococcus pyogenes
  MIC: 32 µM (≈ 7.6 µg/mL)
Staphylococcus aureus [1]
  MIC: > 32 µM
Streptococcus pneumoniae
  MIC: > 32 µM
[2]
  MIC: > 32 µM
Enterococcus faecium
  MIC: > 32 µM
Streptococcus agalactiae
  MIC: > 32 µM
Staphylococcus aureus [3]
  MIC: > 32 µM
Staphylococcus aureus [4]
  MIC: > 32 µM

## CCSSC(=S)N(CC)CC
Streptococcus pyogenes
  MIC: 32 µM (≈ 6.7 µg/mL)
Staphylococcus aureus [1]
  MIC: 16 µM (≈ 3.35 µg/mL)
Streptococcus pneumoniae
  MIC: > 32 µM
[2]
  MIC: 32 µM (≈ 6.7 µg/mL)
Enterococcus faecium
  MIC: > 32 µM
Streptococcus agalactiae
  MIC: > 32 µM
Staphylococcus aureus [3]
  MIC: 16 µM (≈ 3.35 µg/mL)
Staphylococcus aureus [4]
  MIC: 8 µM (≈ 1.68 µg/mL)
